Measured values published in PubChem BioAssay.
A number with no mark means an inactive call. Results filed as inconclusive are left out. Active and inactive are the calls of the source.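 The calls were made as follows, unless noted: active = viability increase at or above a cutoff of the median across tested compounds plus 3 SD (cut at about 8.5% in these data, passing the limit was not always enough); inconclusive = some gains above the cutoff, reason not given; inactive = the rest.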

Columns and labels:
[1] = OD615 S. cerevisiae growth inhibition, permissive medium, pilot counter-assay, permissive growth control for S. cerevisiae lifespan shortening project (AID 705;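 active = growth inhibition above 25% in both replicates, a cutoff set 3 SD above the mean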); conditions: OD615, 24 h, at 10 µM, stronger effect = higher value
Procedure, shortened: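 Material: engineered DeaD yeast; Compound: one dose 10 µM, DMSO 0.25% final; Detection: absorbance (optical density) at 615 nm; Buffer or medium: permissive raffinose/galactose medium; Timing: 24 h exposure, 30 °C.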

[2] = Restrictive medium S. cerevisiae growth inhibition, OD615, pilot screen of yeast lifespan reduction project, restrictive growth control (AID 706;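 active = growth inhibition above a set limit, 3 SD over mean compound inhibition, in both replicates, cut at about 43% in these data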;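 also: modified DeaD lifespan yeast strain shifted to restrictive glucose medium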); conditions: OD615, 48 h, at 10 µM, stronger effect = higher value
Procedure, shortened: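 Buffer or medium: restrictive glucose medium (CSMM-D); test system: modified S. cerevisiae; doses: single dose of 10 µM compound final, 0.25% DMSO; schedule: 48 h compound exposure at 30 °C; detection: absorbance (optical density) measured at 615 nm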

[3] = viability gain of MRP-1-high H69AR cells under doxorubicin, pilot screen, MRP-1 activator project, CellTiter-Glo, duplicate (AID 807); conditions: H69AR viability with doxorubicin, CellTiter-Glo luminescence; at 10 µM; stronger effect = higher value;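 also: compound pretreatment 18-22 h then 72 h combined with doxorubicin; 0% = doxorubicin alone and 100% = vehicle without doxorubicin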
[4] = growth suppression of beta-catenin knockout HCT116, pilot screen, human colon tumor cells (AID 823;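 active = cell viability at or below a set limit in both duplicate runs, the limit being the all-compound median minus 4 SD, cut at about 23% in these data, passing the limit was not always enough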;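 also: 0% = wells killed by 20 µM Hyamine and 100% = untreated DMSO cell wells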); conditions: CellTiter-Glo, 60 h, at 10 µM, stronger effect = lower value
[5] = growth suppression of PTEN-deleted HCT116, pilot screen, cell-based, HCT116 clonal line, CellTiter-Glo (AID 824;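 active = viability at or below 27.92% in each of two runs, the all-compound median minus 4 SD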;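 also: 0% = 20 µM Hyamine control and 100% = vehicle cell control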); conditions: 60 h, at 10 µM, stronger effect = lower value
[6] = inhibitors of the yeast RAM network, pilot screen, dse1pr::URA3 reporter, 5-FOA selection (AID 869;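 active = inhibition over a set limit, the all-compound mean plus 3 SD, in both replicate runs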;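 also: 0% = DMSO wells with no growth and 100% = 10 µM 1-NA-PP1 with full growth; RAM network block rescues cells from 5-FOA so hits raise OD615 growth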); conditions: S. cerevisiae dse1pr::URA3 5-FOA growth, OD615, 2 d; at 10 µM; stronger effect = higher value; strain carries analog-sensitive mutant Cbk1 kinase
[7] = RAM signaling pathway blockade in yeast – S. cerevisiae, Pdr1DBD-CYC8 efflux-inhibited sensitized strain, primary screen (AID 1298;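 active = RAM network inhibition above 8.4% in each of two replicates, 3 SD over the compound average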;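 also: 0% = DMSO untreated cells without growth and 100% = 10 µM 1-NA-PP1 full growth; higher means more yeast growth rescued from 5-FOA killing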); conditions: S. cerevisiae cbk1-as DSE1-URA3 strain, 5-FOA growth OD615, 2 d; at 50 µM; stronger effect = higher value

Row | SMILES | growth inhibition [1] | growth inhibition [2] | viability increase [3] | viability [4] | viability [5] | inhibition [6] | RAM network inhibition [7]
1 | O=C(O)c1n[nH]c2ccccc12 | -1.77% | -21.2% | -2.36% | 99.2% | 95.6% | 0.89% | 0.16%
2 | Nn1c(SCc2nc3ccccc3[nH]2)nnc1-c1cccnc1 | 4.54% | 14.9% | -2.44% | 90.2% | 95.7% | 1.13% | 1.82%
3 | CC(C)(C)C1CCc2c(sc(NC(=O)c3cc(C4CC4)on3)c2C#N)C1 (stereo not drawn) | -2.48% | -5.6% | -1.27% | 96.8% | 90.5% | 3.56% | 2.83%
4 | COC(=O)C1=C(C)N(C)C(=O)NC1c1ccc(O)c(OC)c1 (stereo not drawn) | 0.58% | -7.74% | -0.98% | 105% | 98.9% | 0.425% | 6.2%
5 | CCOc1ccc(N(CC(=O)N2CCc3ccccc32)S(=O)(=O)c2c(C)noc2C)cc1 | -1.81% | 10.1% | -5.12% | 65.7% | 59.2% | 3.63% | 2.47%
6 | COc1ccc(-c2cn3c(C)c(C(=O)Nc4ccncc4)sc3n2)cc1 | -4.55% | -15.3% | -3.37% | 102% | 90.1% | 3.6% | 5.99%
7 | C=CCn1cc(C(=O)NCc2cccnc2)c(=O)c2cc(S(=O)(=O)N(CC)CC)ccc21 | -7.53% | -8.9% | -3.95% | 103% | 97% | 1.33% | 0.51%
8 | Cc1ccc(OCCNC(=O)c2ccccc2N)cc1 | 1.82% | -18.1% | -2.73% | 103% | 97.6% | 0.785% | -0.05%
9 | CCCOc1ccc(C2c3c(oc4cc(C)c(C)cc4c3=O)C(=O)N2CCCN(C)C)cc1OCC (stereo not drawn) | -10.6% | -3.15% | -3.29% | 102% | 97.7% | 3.69% | -0.16%
10 | COC(=O)c1cc(=O)nc2scc(C)n12 | -13% | -18.9% | -0.3% | 103% | 99.5% | 0.885% | 4.74%
11 | COC(=O)C1=C(C)NC(=O)CC1c1cc2c(cc1Br)OCO2 (stereo not drawn) | 4.83% | 7.57% | -1.64% | 106% | 94.7% | 1.42% | 5.87%
12 | Cc1cc(Nc2ccc(Br)cc2)n2nc(C)nc2n1 | -14% | -2.33% | -2.63% | 96.2% | 88.3% | 2.85% | 4.46%
13 | Cn1nc(-c2ccc(Cl)cc2)c2cc(C(=O)NCCCN3CCCC3)sc21 | -5.71% | 4.49% | -8.31% | 2.27% (active) | 1.95% (active) | 1.23% | 0.73%
14 | Cc1ccc(-c2nc(CSCC(=O)N3CCN(c4ccccn4)CC3)c(C)o2)cc1 | -5.27% | 15.5% | -2.65% | 20.3% (active) | 44.5% | 1.56% | -0.57%
15 | COC(=O)c1cn(NC(=O)c2ccc3c(c2)OCO3)c(=O)c2ccccc12 | -4.02% | -1.45% | -2.75% | 96.3% | 97.3% | 1.44% | 6.69%
16 | CC(NC(=O)c1ccc2c(c1)OCO2)C1CCCO1 (stereo not drawn) | -3.77% | 7.33% | -0.15% | 96.8% | 94.5% | 1.44% | -0.53%
17 | CCCC(=O)N1CC(=O)Nc2ccc(F)cc2C1c1ccccc1 (stereo not drawn) | -5.99% | -15.7% | -1.01% | 111% | 92.6% | 3.18% | 3.75%
18 | C=CCOC(=O)C1=C(C)NC(=O)NC1c1ccc(Cl)cc1 (stereo not drawn) | -3.88% | -3.15% | 0.95% | 102% | 88.2% | -0.115% | 2.31%
19 | Cc1ccc(C2/C(=C(/O)c3ccc(Br)cc3)C(=O)C(=O)N2Cc2ccco2)o1 (stereo not drawn) | -16.2% | 7.88% | -6.07% | 55% | 65% | 0.82% | -1.74%
20 | C=CCNC(=O)C1CC(=O)N(c2ccc(Br)cc2)C1 (stereo not drawn) | -16.9% | -14.1% | -1.65% | 95.5% | 95.3% | 0.655% | 0.56%
21 | O=C(c1cccc(S(=O)(=O)N2CCCC2)c1)c1cccc(S(=O)(=O)N2CCCC2)c1 | -6.99% | -7.98% | -1.22% | 60.7% | 56.5% | 1.09% | 5.82%
22 | Cc1c(NC(=O)C2CCCN2S(=O)(=O)c2ccccc2)c(=O)n(-c2ccccc2)n1C (stereo not drawn) | -8.82% | -10.2% | -1% | 97.3% | 107% | 2.12% | 0.05%
23 | CCc1ccc(-c2nc(CN3CCCC(C(=O)O)C3)c(C)o2)cc1 (stereo not drawn) | 2.06% | -4.83% | 1.14% | 97.6% | 101% | -0.145% | 2.81%
24 | C=CCNc1ncnc2c1cnn2-c1cccc(C)c1 | 8.9% | 1.8% | -1.03% | 101% | 98.5% | 3.21% | 0.06%
